Here are results for 14 molecules from PubChem BioAssay.

The nature of assay [1]: inhibitors of TNFa-induced NFkB p65 translocation, primary screen, imaging, HUVEC, MLSMR starter and 10KST1 sets (AID 438;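 active = inhibition above 20% together with a positive visual image hit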;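 note: compound added about 3h40 before a 20 min TNFalpha stimulation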;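 for inhibition: signal is the nuclear over cytoplasmic p65 intensity ratio per well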). The conditions noted are these: HUVEC TNFa-induced p65 nuclear translocation; cell count: measured here: nuclei count (cytotoxicity indicator), at 2.08 µM; inhibition: at 2 µM, stronger effect = higher value, 0% TNFa-plus-vehicle, 100% no-TNFa wells.
Assay [2] in a line: inhibitors of mutant huntingtin aggregation, primary screen, imaging, exon1htt(103Q)mCFP cells, high-content imaging (AID 483;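 active = visual image review flags a hit and inhibition of aggregation exceeds 20%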;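 note: compound exposure lasted 3 days before fixation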;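 for nuclei count: percent of the per-plate median nuclei count of sample wells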). The conditions noted are these: exon1htt(103Q)mCFP cell line, aggregate imaging, at 2 µM; inhibition of aggregation: stronger effect = higher value; nuclei count: measured here: cell count, toxicity.
A short description of assay [3]: inhibitors of E-selectin induction by TNFa, primary screen, imaging, HUVEC, immunofluorescence, MLSMR starter and 10KST1 sets (AID 487;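 active = visually confirmed hit in the image check and inhibition above 20%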;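 for inhibition: signal is fraction of cell area covered by stained E-selectin grains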;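 for nuclei count: 100% = median nuclei count of all wells on the same plate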). The conditions noted are these: HUVEC TNFalpha-induced E-selectin immunofluorescence imaging, at 2 µM; inhibition: stronger effect = higher value; nuclei count: measured here: cell number, toxicity.
For assay [4], the target named is Voltage-gated potassium channel subunit beta-2 (Rattus norvegicus) (UniProt P62483). Briefly: KvBeta enzyme negative modulators, primary screen, biochemical, NADPH fluorescence (AID 622;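 active = fluorescence slope higher than the sample average by over 3 SD, cut at about -0.22 in these data, passing the limit was not always enough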;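 note: slope of raw intensity against log time taken from 70 to 1610 s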). The conditions noted are these: recombinant KvBeta, 4-cyanobenzaldehyde reduction, at 10 µM, stronger effect = higher value.
Assay [5] shares this target. Briefly: KvBeta positive modulators, primary screen, biochemical, NADPH fluorescence (AID 623;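 active = NADPH fluorescence slope more negative than the mean of all samples by about 3 SD, 99.7% confidence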;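 note: fluorescence intensity change per second fitted from 20 to 320 s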). The note with it: Recombinant KvBeta, NADPH fluorescence decrease slope, 10 min; at 10 µM; stronger effect = lower value.
Assay [6] has as its target Muscarinic acetylcholine receptor M4 (Homo sapiens) (UniProt P08173). Briefly: compounds altering M4/GIRK thallium flux, either direction, primary screen, M4 allosteric agonist project, cell-based, HEK293 M4/GIRK, BTC-AM (AID 625).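 Note: thallium influx through GIRK channels coupled to M4 in HEK293 cells with BTC-AM dye.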 The note with it: at 10 µM, actives lie on both sides. In short, it runs like this:
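System: HEK293 cells with M4 receptor and GIRK channels | Incubation: Cells overnight at 37 °C, BTC-AM loading 1 h, reads 2 min total | Technique: Kinetic BTC-AM fluorescence sampled at 1 Hz, 10 s pre-addition baseline | Measure: Post-addition slope, 15–24 s, of baseline-normalized fluorescence | Control set: Carbachol positive, DMSO negative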

Assay [7] is described as follows: inhibitors of Sendai virus-induced IRF3 signaling, primary screen, TLR/RLR signaling modifier project, cell-based, Sendai virus stimulus, luciferase, 10K MLSCN set (AID 602276;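 active = inhibition at or above 50% at 10 µM; inactive = inhibition below 50%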;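 note: firefly luciferase from ISG56 promoter only with Renilla not read in this screen; 0% = Sendai virus plus DMSO and 100% = medium plus DMSO without virus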). The note with it: HEK293 RL24 IRF3 luciferase reporter, at 10 µM, stronger effect = higher value. On the technique in general: A reporter such as luciferase makes a cellular process visible.
Assay [8] can be described thus: inhibitors of poly I:C-induced TLR3 signaling, primary screen, cell-based, poly I:C stimulus, luciferase, 10K MLSCN set (AID 602277;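 active = inhibition of the reporter signal at or above 50%; inactive = inhibition below 50%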). The note with it: HEK293-TLR3 RL24 IRF3 luciferase reporter, at 10 µM, stronger effect = higher value.

Each structure is given as a SMILES string. The source made the active and inactive calls.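 Rule for the calls, unless noted: active = fluorescence slope after compound addition differing from the mean of all tested samples at 99.7% confidence, mostly higher but some lower; inactive = the rest.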

In general, inhibition refers to the drop in the measured response relative to a control, in per cent.

Muscarinic acetylcholine receptor M4 (Homo sapiens), sequence (P08173 whole entry, looked up): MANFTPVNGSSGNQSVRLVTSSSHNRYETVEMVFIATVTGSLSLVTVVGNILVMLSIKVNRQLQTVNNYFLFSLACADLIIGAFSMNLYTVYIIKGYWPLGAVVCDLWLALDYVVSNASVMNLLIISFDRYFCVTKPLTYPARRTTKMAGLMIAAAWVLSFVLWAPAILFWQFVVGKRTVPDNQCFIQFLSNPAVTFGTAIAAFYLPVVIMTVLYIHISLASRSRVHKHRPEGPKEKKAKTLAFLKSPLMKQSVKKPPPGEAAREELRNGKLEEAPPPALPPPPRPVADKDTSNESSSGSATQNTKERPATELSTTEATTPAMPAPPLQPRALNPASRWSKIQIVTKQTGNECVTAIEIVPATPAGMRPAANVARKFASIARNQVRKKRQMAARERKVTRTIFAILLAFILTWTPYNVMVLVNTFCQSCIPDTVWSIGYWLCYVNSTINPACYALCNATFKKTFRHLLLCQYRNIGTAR
Voltage-gated potassium channel subunit beta-2 (Rattus norvegicus), sequence (P62483 whole entry, looked up): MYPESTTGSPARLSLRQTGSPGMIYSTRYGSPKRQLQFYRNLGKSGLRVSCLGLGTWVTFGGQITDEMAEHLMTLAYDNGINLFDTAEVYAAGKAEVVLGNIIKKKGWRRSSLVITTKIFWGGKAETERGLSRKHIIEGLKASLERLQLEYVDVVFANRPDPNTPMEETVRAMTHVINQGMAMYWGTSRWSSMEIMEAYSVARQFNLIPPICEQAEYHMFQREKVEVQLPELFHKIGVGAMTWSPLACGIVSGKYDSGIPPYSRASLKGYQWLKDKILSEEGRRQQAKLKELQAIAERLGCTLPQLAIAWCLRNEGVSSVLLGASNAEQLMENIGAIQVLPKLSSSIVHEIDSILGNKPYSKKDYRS

Consider `COC(=O)c1ccc2ncccc2c1`, for which, in assay [1], the cell count stood at 378. In addition, the inhibition in assay [1] is 2.6% (inactive); in assay [3], -10.4% (inactive); in assay [7], -15.2% (inactive); in assay [8], -24.8% (inactive). For the same molecule, the inhibition of aggregation in assay [2] is 9.1% (inactive). The values for the nuclei count in assay [2] and in assay [3] were 106% and 95.7%, respectively. Moreover, the fluorescence slope in assay [4] is -0.536 (inactive); in assay [6], 0.00451 (inactive). Further, the NADPH fluorescence slope in assay [5] was -8.5e-05 (inactive).
On to `O=C(Nc1ccccc1)N1C(=O)C2(OCCO2)c2ccccc21`, for which, in assay [1], the cell count turned out to be 397. For the same molecule, the inhibition was 6.5% (inactive) in assay [1], -75.2% (inactive) in assay [3], 14.1% (inactive) in assay [7] and 7.78% (inactive) in assay [8]. Also, the inhibition of aggregation in assay [2] was -15.7% (inactive). The results for the nuclei count in assay [2] and in assay [3] were 91.7% and 105%, respectively. The fluorescence slope in assay [4] was -0.542 (inactive); in assay [6] it was 0.00486 (inactive). Also, the NADPH fluorescence slope in assay [5] was -0.000137 (inactive).
Consider `Cn1c(=O)c2ccccc2n(Cc2ccccc2F)c1=O`, for which the cell count in assay [1] came to 254. Besides, the inhibition in assay [1] was -8.1% (inactive); in assay [3], -51.8% (inactive); in assay [7], 1.3% (inactive); in assay [8], 65.6% (active). Moreover, in assay [2], the inhibition of aggregation is 8.7% (inactive). Further, the nuclei count in assay [2] worked out at 74.6%; in assay [3] it was 73.9%. In addition, the results for the fluorescence slope in assay [4] and in assay [6] were -0.451 (inactive) and 0.00416 (inactive), respectively. Besides, the NADPH fluorescence slope in assay [5] is -7.1e-05 (inactive).
In the case of `O=C(Cn1nnc(-c2cccs2)n1)OC1CCCCC1`, in assay [1], the cell count amounted to 298. In addition, the inhibition in assay [1] was -4.7% (inactive); in assay [3], -108% (inactive); in assay [7] it was 11.6% (inactive); in assay [8], 5.67% (inactive). In addition, in assay [2], the inhibition of aggregation is -0.1% (inactive). The nuclei count in assay [2] was found to be 98.6%; in assay [3] it was 108%. Besides, the values for the fluorescence slope in assay [4] and in assay [6] were -0.547 (inactive) and 0.00395 (inactive), respectively. Further, the NADPH fluorescence slope in assay [5] was -9.5e-06 (inactive).
`Cc1[nH]c(=O)[nH]c(=O)c1S(=O)(=O)N(C)Cc1ccccc1`: in assay [1], the cell count came to 433. Moreover, the inhibition in assay [1] was 1.1% (inactive); in assay [3], -90.2% (inactive); in assay [7] it was 3.97% (inactive); in assay [8] it was 13.8% (inactive). In assay [2], the inhibition of aggregation was -2.7% (inactive). Moreover, the nuclei count in assay [2] and in assay [3] was 110% in each case. Also, the fluorescence slope in assay [4] is -0.491 (inactive); in assay [6], 0.00478 (inactive). Further, in assay [5], the NADPH fluorescence slope was 3.7e-05 (inactive).
Consider `c1ccc(-c2cn3c4c(sc3n2)CCCC4)cc1`, for which, in assay [1], the cell count amounted to 789. In addition, the inhibition is -4.8% (inactive) in assay [1], -34.8% (inactive) in assay [3], 5.66% (inactive) in assay [7] and 71.3% (active) in assay [8]. Further, in assay [2], the inhibition of aggregation was 40% (inactive). For the same molecule, the nuclei count in assay [2] was determined as 118%; in assay [3] it was 116%. Moreover, the fluorescence slope in assay [4] is -0.493 (inactive); in assay [6], 0.00593 (inactive). For the same molecule, in assay [5], the NADPH fluorescence slope is -7.1e-06 (inactive).
For `Cc1cc(/N=C/N(C)C)on1`, in assay [1], the cell count was found to be 522. Also, the inhibition was 1.5% (inactive) in assay [1], -19.3% (inactive) in assay [3], 19% (inactive) in assay [7] and 16% (inactive) in assay [8]. The inhibition of aggregation in assay [2] was 3.5% (inactive). Further, the nuclei count in assay [2] and in assay [3] was 104% in each case. Moreover, the fluorescence slope is -0.586 (inactive) in assay [4] and 0.00679 (inactive) in assay [6]. In assay [5], the NADPH fluorescence slope is -4.7e-05 (inactive).
For the molecule `O=c1nc(N2CCCC2)nc(Nc2ccccc2)[nH]1`, the cell count in assay [1] stood at 478. The inhibition in assay [1] is 8.9% (inactive); in assay [3] it was -62.6% (inactive); in assay [7], 3.72% (inactive); in assay [8], 3.61% (inactive). For the same molecule, the inhibition of aggregation in assay [2] was -12.9% (inactive). The nuclei count in assay [2] turned out to be 112%; in assay [3], 115%. The values for the fluorescence slope in assay [4] and in assay [6] were -0.559 (inactive) and 0.00545 (inactive), respectively. Besides, in assay [5], the NADPH fluorescence slope is -4e-05 (inactive).
Turning to `CC(=O)Oc1ccc(CCC(C)OC(C)=O)cc1` (centres undefined), the cell count in assay [1] came out at 634. The inhibition was -2.9% (inactive) in assay [1], -0.1% (inactive) in assay [3], 14.9% (inactive) in assay [7] and 12.9% (inactive) in assay [8]. In assay [2], the inhibition of aggregation is -2.2% (inactive). Besides, the nuclei count is 100% in assay [2] and 84% in assay [3]. The figures for the fluorescence slope in assay [4] and in assay [6] were -0.518 (inactive) and 0.00491 (inactive), respectively. For the same molecule, the NADPH fluorescence slope in assay [5] was -5.9e-05 (inactive).
Turning to `O=C(CSC1=NCCS1)NCc1ccco1`, the cell count in assay [1] is 294. In addition, the inhibition in assay [1] is 0.2% (inactive); in assay [3], -109% (inactive); in assay [7], -13.7% (inactive); in assay [8], -22.5% (inactive). Also, in assay [2], the inhibition of aggregation was 16.5% (inactive). For the same molecule, the values for the nuclei count in assay [2] and in assay [3] were 87.2% and 108%, respectively. The results for the fluorescence slope in assay [4] and in assay [6] were -0.268 (inactive) and 0.00551 (inactive), respectively. Moreover, the NADPH fluorescence slope in assay [5] is 1.6e-06 (inactive).
`CC(=O)C1=C(O)C(=O)N(Cc2ccco2)C1c1ccc(F)cc1` (centres undefined): in assay [1], the cell count was 381. In addition, the inhibition in assay [1] was 4.3% (inactive); in assay [3], 21.9% (inactive); in assay [7] it was 2% (inactive); in assay [8], 0.393% (inactive). In addition, in assay [2], the inhibition of aggregation was -7.7% (inactive). The nuclei count in assay [2] was determined as 92.3%; in assay [3], 98%. Moreover, the values for the fluorescence slope in assay [4] and in assay [6] were -0.576 (inactive) and 0.00555 (inactive), respectively. The NADPH fluorescence slope in assay [5] was 1e-05 (inactive).
In the case of `CCOc1ccc2ccccc2c1/C=N/n1cncn1`, in assay [1], the cell count was 416. For the same molecule, the inhibition in assay [1] is 3.4% (inactive); in assay [3], -92.4% (inactive); in assay [7], 11.7% (inactive); in assay [8], -8.9% (inactive). Further, the inhibition of aggregation in assay [2] was 9.7% (inactive). For the same molecule, the nuclei count came out at 97.3% in assay [2] and 120% in assay [3]. The fluorescence slope in assay [4] was -0.605 (inactive); in assay [6] it was 0.0038 (inactive). In assay [5], the NADPH fluorescence slope is -4.9e-05 (inactive).
`CSc1nsc(SCC(=O)N2CCc3ccccc32)n1`: in assay [1], the cell count turned out to be 296. For the same molecule, the inhibition in assay [1] is -3.5% (inactive); in assay [3] it was -98.3% (inactive); in assay [7], 5.46% (inactive); in assay [8], -2.99% (inactive). Further, the inhibition of aggregation in assay [2] is 22.6% (inactive). Also, the nuclei count came to 83.6% in assay [2] and 112% in assay [3]. Also, the results for the fluorescence slope in assay [4] and in assay [6] were -0.451 (inactive) and 0.005 (inactive), respectively. Further, the NADPH fluorescence slope in assay [5] was 1.5e-05 (inactive).
For the molecule `Cc1cc(/C=N/n2cnnc2)c(C)n1-c1ccc(Cl)cc1Cl`, the cell count in assay [1] came out at 485. The inhibition was 7.6% (inactive) in assay [1], -275% (inactive) in assay [3], 17.2% (inactive) in assay [7] and 16.7% (inactive) in assay [8]. In addition, in assay [2], the inhibition of aggregation is -10.2% (inactive). In addition, the nuclei count was 94.2% in assay [2] and 135% in assay [3]. For the same molecule, the fluorescence slope was -0.294 (inactive) in assay [4] and 0.00517 (inactive) in assay [6]. Further, the NADPH fluorescence slope in assay [5] is -3e-05 (inactive).
